Reference: ChEMBL document CHEMBL3580633, “Benzoxaborole antimalarial agents. Part 4. Discovery of potent 6-(2-(alkoxycarbonyl)pyrazinyl-5-oxy)-1,3-dihydro-1-hydroxy-2,1-benzoxaboroles” (J Med Chem, 2015)

Key:
Format in all cases: functional
Plasmodium berghei [1] = assay: Antiplasmodial activity against Plasmodium berghei infected in Swiss Webster mouse assessed as mouse survival at 33 mg/kg, po dosed once daily for 4 consecutive days beginning 1 hr after initial infection and measured on day 4 post infection by Giemsa staining method
In short: (§1)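 Female Swiss Webster mice (about 20 g) were infected ip with 6 × 10^6 P. berghei-infected erythrocytes from a donor mouse. They were dosed by oral gavage once daily for 4 days, starting 1 h post-infection, in PEG 300/propylene glycol/water (55/25/20 by weight). Parasitemia was read daily on Giemsa smears from day 4, and mice were euthanized above 50% parasitemia. Percent survival was tracked to 21 days.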

Plasmodium berghei [2] = assay: Antiplasmodial activity against Plasmodium berghei infected in Swiss Webster mouse assessed as mouse survival at 33 mg/kg, po dosed once daily for 4 consecutive days beginning 1 hr after initial infection and measured on day 5 post infection by Giemsa staining method; in short: as §1
Plasmodium berghei [3] = assay: Antiplasmodial activity against Plasmodium berghei infected in Swiss Webster mouse assessed as mouse survival at 33 mg/kg, po dosed once daily for 4 consecutive days beginning 1 hr after initial infection and measured on day 6 post infection by Giemsa staining method; in short: as §1
Plasmodium berghei [4] = assay: Antiplasmodial activity against Plasmodium berghei infected in Swiss Webster mouse assessed as mouse survival at 33 mg/kg, po dosed once daily for 4 consecutive days beginning 1 hr after initial infection and measured on day 7 post infection by Giemsa staining method; in short: as §1
Plasmodium berghei [5] = assay: Antiplasmodial activity against Plasmodium berghei infected in Swiss Webster mouse assessed as mouse survival at 33 mg/kg, po dosed once daily for 4 consecutive days beginning 1 hr after initial infection and measured on day 8 post infection by Giemsa staining method; in short: as §1
Plasmodium berghei [6] = assay: Antiplasmodial activity against Plasmodium berghei infected in Swiss Webster mouse assessed as mouse survival at 33 mg/kg, po dosed once daily for 4 consecutive days beginning 1 hr after initial infection and measured on day 10 post infection by Giemsa staining method; in short: as §1
Plasmodium berghei [7] = assay: Antiplasmodial activity against Plasmodium berghei infected in Swiss Webster mouse assessed as mouse survival at 11 mg/kg, po dosed once daily for 4 consecutive days beginning 1 hr after initial infection and measured on day 4 post infection by Giemsa staining method
In short: (§2)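 Female Swiss Webster mice (about 20 g) infected ip with 6 × 10^6 P. berghei-infected erythrocytes. Oral gavage once daily for 4 days, starting 1 h after infection. Vehicle PEG300/propylene glycol/water (55/25/20 by weight). Giemsa-smear parasitemia counted daily from day 4. Mice euthanised above 50% parasitemia. Survival followed to day 21, 5 mice per dose, chloroquine 30 mg/kg as reference.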

Plasmodium berghei [8] = assay: Antiplasmodial activity against Plasmodium berghei infected in Swiss Webster mouse assessed as mouse survival at 11 mg/kg, po dosed once daily for 4 consecutive days beginning 1 hr after initial infection and measured on day 6 post infection by Giemsa staining method; in short: as §2
Plasmodium berghei [9] = assay: Antiplasmodial activity against Plasmodium berghei infected in Swiss Webster mouse assessed as mouse survival at 11 mg/kg, po dosed once daily for 4 consecutive days beginning 1 hr after initial infection and measured on day 7 post infection by Giemsa staining method; in short: as §2
Plasmodium berghei [10] = assay: Antiplasmodial activity against Plasmodium berghei infected in Swiss Webster mouse assessed as […] dosed orally once daily for 4 consecutive days beginning 1 hr after initial infection and measured on day 4 after onset of treatment by Giemsa staining method; conditions: po
In short: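 In the P. berghei model, female Swiss Webster mice were infected ip with 6 × 10^6 infected erythrocytes. They were gavaged once daily for 4 days from 1 h post-infection, in PEG 300/propylene glycol/water (55/25/20 by weight), with 5 mice per dose. Parasitemia was counted on Giemsa smears. ED90 is the dose reducing parasitemia 90% versus vehicle controls 4 days after therapy began, fitted by nonlinear regression.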

Plasmodium berghei [11] = assay: Antiplasmodial activity against Plasmodium berghei infected in Swiss Webster mouse assessed as mouse survival at 3 mg/kg, po dosed once daily for 4 consecutive days beginning 1 hr after initial infection and measured on day 4 post infection by Giemsa staining method; in short: as §2
Plasmodium berghei [12] = assay: Antiplasmodial activity against Plasmodium berghei infected in Swiss Webster mouse assessed as mouse survival at 3 mg/kg, po dosed once daily for 4 consecutive days beginning 1 hr after initial infection and measured on day 5 post infection by Giemsa staining method; in short: as §2
Plasmodium berghei [13] = assay: Antiplasmodial activity against Plasmodium berghei infected in Swiss Webster mouse assessed as mouse survival at 3 mg/kg, po dosed once daily for 4 consecutive days beginning 1 hr after initial infection and measured on day 6 post infection by Giemsa staining method; in short: as §2
Plasmodium berghei [14] = assay: Antiplasmodial activity against Plasmodium berghei infected in Swiss Webster mouse assessed as mouse survival at 3 mg/kg, po dosed once daily for 4 consecutive days beginning 1 hr after initial infection and measured on day 7 post infection by Giemsa staining method; in short: as §2
Plasmodium berghei [15] = assay: Antiplasmodial activity against Plasmodium berghei infected in Swiss Webster mouse assessed as mouse survival at 3 mg/kg, po dosed once daily for 4 consecutive days beginning 1 hr after initial infection and measured on day 8 post infection by Giemsa staining method; in short: as §2
Plasmodium berghei [16] = assay: Antiplasmodial activity against Plasmodium berghei infected in Swiss Webster mouse assessed as mouse survival at 1 mg/kg, po dosed once daily for 4 consecutive days beginning 1 hr after initial infection and measured on day 4 post infection by Giemsa staining method; in short: as §2
Plasmodium berghei [17] = assay: Antiplasmodial activity against Plasmodium berghei infected in Swiss Webster mouse assessed as mouse survival at 1 mg/kg, po dosed once daily for 4 consecutive days beginning 1 hr after initial infection and measured on day 5 post infection by Giemsa staining method; in short: as §2
Plasmodium berghei [18] = assay: Antiplasmodial activity against Plasmodium berghei infected in Swiss Webster mouse assessed as mouse survival at 1 mg/kg, po dosed once daily for 4 consecutive days beginning 1 hr after initial infection and measured on day 7 post infection by Giemsa staining method; in short: as §2
Plasmodium berghei [19] = assay: Antiplasmodial activity against Plasmodium berghei infected in Swiss Webster mouse assessed as mouse survival at 1 mg/kg, po dosed once daily for 4 consecutive days beginning 1 hr after initial infection and measured on day 9 post infection by Giemsa staining method; in short: as §2
Plasmodium berghei [20] = assay: Antiplasmodial activity against Plasmodium berghei infected in Swiss Webster mouse assessed as mouse survival at 100 mg/kg, po dosed once daily for 4 consecutive days beginning 1 hr after initial infection and measured on day 4 post infection by Giemsa staining method; in short: as §2
Plasmodium berghei [21] = assay: Antiplasmodial activity against Plasmodium berghei infected in Swiss Webster mouse assessed as mouse survival at 100 mg/kg, po dosed once daily for 4 consecutive days beginning 1 hr after initial infection and measured on day 6 post infection by Giemsa staining method; in short: as §2
Plasmodium berghei [22] = assay: Antiplasmodial activity against Plasmodium berghei infected in Swiss Webster mouse assessed as mouse survival at 100 mg/kg, po dosed once daily for 4 consecutive days beginning 1 hr after initial infection and measured on day 7 post infection by Giemsa staining method; in short: as §2
Plasmodium berghei [23] = assay: Antiplasmodial activity against Plasmodium berghei infected in Swiss Webster mouse assessed as mouse survival at 100 mg/kg, po dosed once daily for 4 consecutive days beginning 1 hr after initial infection and measured on day 8 post infection by Giemsa staining method; in short: as §2
Plasmodium berghei [24] = assay: Antiplasmodial activity against Plasmodium berghei infected in Swiss Webster mouse assessed as mouse survival at 100 mg/kg, po dosed once daily for 4 consecutive days beginning 1 hr after initial infection and measured on day 9 post infection by Giemsa staining method; in short: as §2
Plasmodium berghei [25] = assay: Antiplasmodial activity against Plasmodium berghei infected in Swiss Webster mouse assessed as mouse survival at 100 mg/kg, po dosed once daily for 4 consecutive days beginning 1 hr after initial infection and measured on day 10 post infection by Giemsa staining method; in short: as §2

SMILES: O=C(O)c1cnc(Oc2ccc3c(c2)B(O)OC3)cn1
- survival at 33 mg/kg (Plasmodium berghei [1]): 100%
- survival at 33 mg/kg (Plasmodium berghei [2]): 100%
- survival at 33 mg/kg (Plasmodium berghei [3]): 100%
- survival at 33 mg/kg (Plasmodium berghei [4]): 100%
- survival at 33 mg/kg (Plasmodium berghei [5]): 80%
- survival at 33 mg/kg (Plasmodium berghei [6]): 40%
- survival at 11 mg/kg (Plasmodium berghei [7]): 100%
- survival at 11 mg/kg (Plasmodium berghei [8]): 100%
- survival at 11 mg/kg (Plasmodium berghei [9]): 100%
- ED90 (Plasmodium berghei [10]): 30.3 mg/kg
- survival at 3 mg/kg (Plasmodium berghei [11]): 100%
- survival at 3 mg/kg (Plasmodium berghei [12]): 100%
- survival at 3 mg/kg (Plasmodium berghei [13]): 100%
- survival at 3 mg/kg (Plasmodium berghei [14]): 60%
- survival at 3 mg/kg (Plasmodium berghei [15]): 20%
- survival at 1 mg/kg (Plasmodium berghei [16]): 100%
- survival at 1 mg/kg (Plasmodium berghei [17]): 100%
- survival at 1 mg/kg (Plasmodium berghei [18]): 80%
- survival at 1 mg/kg (Plasmodium berghei [19]): 0%
- survival at 100 mg/kg (Plasmodium berghei [20]): 100%
- survival at 100 mg/kg (Plasmodium berghei [21]): 100%
- survival at 100 mg/kg (Plasmodium berghei [22]): 100%
- survival at 100 mg/kg (Plasmodium berghei [23]): 100%
- survival at 100 mg/kg (Plasmodium berghei [24]): 60%
- survival at 100 mg/kg (Plasmodium berghei [25]): 60%

SMILES: O=C(O)c1ccc(Oc2ccc3c(c2)B(O)OC3)cn1
- survival at 33 mg/kg (Plasmodium berghei [1]): 100%
- survival at 33 mg/kg (Plasmodium berghei [2]): 100%
- survival at 33 mg/kg (Plasmodium berghei [3]): 100%
- survival at 33 mg/kg (Plasmodium berghei [4]): 100%
- survival at 33 mg/kg (Plasmodium berghei [5]): 60%
- survival at 11 mg/kg (Plasmodium berghei [7]): 100%
- survival at 11 mg/kg (Plasmodium berghei [8]): 100%
- survival at 11 mg/kg (Plasmodium berghei [9]): 100%
- ED90 (Plasmodium berghei [10]): 21.1 mg/kg
- survival at 3 mg/kg (Plasmodium berghei [11]): 100%
- survival at 3 mg/kg (Plasmodium berghei [12]): 100%
- survival at 3 mg/kg (Plasmodium berghei [13]): 100%
- survival at 3 mg/kg (Plasmodium berghei [14]): 60%
- survival at 3 mg/kg (Plasmodium berghei [15]): 20%
- survival at 1 mg/kg (Plasmodium berghei [16]): 100%
- survival at 1 mg/kg (Plasmodium berghei [17]): 100%
- survival at 1 mg/kg (Plasmodium berghei [18]): 60%
- survival at 100 mg/kg (Plasmodium berghei [20]): 100%
- survival at 100 mg/kg (Plasmodium berghei [21]): 100%
- survival at 100 mg/kg (Plasmodium berghei [22]): 100%
- survival at 100 mg/kg (Plasmodium berghei [23]): 80%
- survival at 100 mg/kg (Plasmodium berghei [24]): 0%

SMILES: COC(=O)c1cnc(Oc2ccc3c(c2)B(O)OC3)cn1
- survival at 33 mg/kg (Plasmodium berghei [1]): 100%
- survival at 33 mg/kg (Plasmodium berghei [2]): 100%
- survival at 33 mg/kg (Plasmodium berghei [3]): 100%
- survival at 33 mg/kg (Plasmodium berghei [4]): 100%
- survival at 33 mg/kg (Plasmodium berghei [5]): 100%
- survival at 33 mg/kg (Plasmodium berghei [6]): 100%
- survival at 11 mg/kg (Plasmodium berghei [7]): 100%
- survival at 11 mg/kg (Plasmodium berghei [8]): 100%
- survival at 11 mg/kg (Plasmodium berghei [9]): 100%
- ED90 (Plasmodium berghei [10]): 7 mg/kg
- survival at 3 mg/kg (Plasmodium berghei [11]): 100%
- survival at 3 mg/kg (Plasmodium berghei [12]): 100%
- survival at 3 mg/kg (Plasmodium berghei [13]): 100%
- survival at 3 mg/kg (Plasmodium berghei [14]): 100%
- survival at 3 mg/kg (Plasmodium berghei [15]): 80%
- survival at 1 mg/kg (Plasmodium berghei [16]): 100%
- survival at 1 mg/kg (Plasmodium berghei [17]): 100%
- survival at 1 mg/kg (Plasmodium berghei [18]): 100%
- survival at 1 mg/kg (Plasmodium berghei [19]): 0%
- survival at 100 mg/kg (Plasmodium berghei [20]): 100%
- survival at 100 mg/kg (Plasmodium berghei [21]): 100%
- survival at 100 mg/kg (Plasmodium berghei [22]): 100%
- survival at 100 mg/kg (Plasmodium berghei [23]): 100%
- survival at 100 mg/kg (Plasmodium berghei [24]): 100%
- survival at 100 mg/kg (Plasmodium berghei [25]): 100%

SMILES: NC(=O)c1cnc(Oc2ccc3c(c2)B(O)OC3)cn1
- survival at 33 mg/kg (Plasmodium berghei [1]): 100%
- survival at 33 mg/kg (Plasmodium berghei [2]): 100%
- survival at 33 mg/kg (Plasmodium berghei [3]): 100%
- survival at 33 mg/kg (Plasmodium berghei [4]): 100%
- survival at 33 mg/kg (Plasmodium berghei [5]): 100%
- survival at 33 mg/kg (Plasmodium berghei [6]): 0%
- survival at 11 mg/kg (Plasmodium berghei [7]): 100%
- survival at 11 mg/kg (Plasmodium berghei [8]): 100%
- survival at 11 mg/kg (Plasmodium berghei [9]): 100%
- ED90 (Plasmodium berghei [10]): 38.7 mg/kg
- survival at 3 mg/kg (Plasmodium berghei [11]): 100%
- survival at 3 mg/kg (Plasmodium berghei [12]): 100%
- survival at 3 mg/kg (Plasmodium berghei [13]): 100%
- survival at 3 mg/kg (Plasmodium berghei [14]): 80%
- survival at 3 mg/kg (Plasmodium berghei [15]): 60%
- survival at 1 mg/kg (Plasmodium berghei [16]): 100%
- survival at 1 mg/kg (Plasmodium berghei [17]): 100%
- survival at 1 mg/kg (Plasmodium berghei [18]): 60%
- survival at 1 mg/kg (Plasmodium berghei [19]): 0%
- survival at 100 mg/kg (Plasmodium berghei [20]): 100%
- survival at 100 mg/kg (Plasmodium berghei [21]): 100%
- survival at 100 mg/kg (Plasmodium berghei [22]): 100%
- survival at 100 mg/kg (Plasmodium berghei [23]): 100%
- survival at 100 mg/kg (Plasmodium berghei [24]): 60%
- survival at 100 mg/kg (Plasmodium berghei [25]): 0%
